Data on 4 molecules can be found in paper PMC6300136 (Cancer chemotherapy and pharmacology, 2011).

One data set deals with tumor cell growth. The following applies: inhibition of tumor cell growth in vitro; cited from earlier work.
Data set [1] is described as follows: Tolerability of a single IV dose of satraplatin in non-human primates. The data set is classed as in vivo, rhesus monkeys (Macaca mulatta). To be noted: single 120 mg/m^2 (6 mg/kg) IV dose over 1 h in NHP. A digest of the protocol:
(§1)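 Five adult male rhesus monkeys (7.3–14.9 kg) were fasted ≥6 h before and 2 h after dosing and given IV ondansetron 0.1 mg/kg (max 2 mg) beforehand. A single dose of test compound, 6 mg/kg (human equivalent 120 mg/m2) in 5% DMSO/0.9% saline, was infused over 1 h through a central venous catheter, with IV fluid hydration during and after.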

Data set [2] in a line: Stability of satraplatin spiked plasma at room temperature. The data set is classed as in vitro ADME.
Data set [3] can be described thus: Plasma ultrafiltrate pharmacokinetics of satraplatin. The class given is in vivo, rhesus monkeys (Macaca mulatta). In outline: as §1
Data set [4] is classed as in vivo, rhesus monkeys (Macaca mulatta). In outline: as §1
The conditions of data set [5]: cited from earlier work.
For data set [6] the following is noted: carboplatin administration every 4 weeks; cited from earlier work.
The conditions of data set [7]: cited from earlier work. The source holds these as a separate data set.
The conditions of data set [8]: brain microdialysis in the same NHP model; cited from earlier work.
[9] abbreviates: plasma UF, individual animal, 6 mg/kg IV over 1 h, 6 mg/kg.
Where [10] appears, read: CSF from intralumbar catheter, animal 1, 6 mg/kg IV over 1 h.

Where “and” joins values, the source holds several entries; their conditions need not be identical. Equal values may be shown once. Entries after “also recorded” stand apart in the source; their conditions may differ. Read-outs that look alike come from different tables or passages of the source.

Take `N.NC1CCCCC1.[Cl-].[Cl-].[Pt+2]` [JM-118]: in the data set on tumor cell growth, the “potency relative to parent drug satraplatin” value is “up to 16 fold”.

With `CC(=O)[O][Pt]([NH2])([Cl])([Cl])([NH]C1CCCCC1)[O]C(C)=O` [Satraplatin, (OC-6–43)-bis(acetato)amminedichloro(cyclohexylamine)platinum], the Tolerability result in [1] is listed as “well tolerated; also recorded: no adverse clinical or laboratory sequelae”. In data set [2], the “stability of spiked plasma” value is listed as “at least 2 h”. Also, the “AUC0–24h in NHP after IV relative to humans at equivalent oral doses” value in data set [3] (plasma UF exposure, NHP IV versus human oral) was “approximately 20 fold”. Also, the Tmax (as a rule, the time from dosing to the highest level) was 1.1 h and 1.0 h and 0.5 h in data set [3] (plasma UF, individual animal, 6 mg/kg (120 mg/m^2) IV over 1 h, time after start of infusion, 6 mg/kg); 1.1 h in data set [4] (setting [10]). The “AUC0–48h” value in data set [3] (setting [9]) was 33.2 µM·h and 27.4 µM·h and 22.6 µM·h and 29.2 µM·h; in data set [4] (CSF, individual animal, 6 mg/kg IV over 1 h, 6 mg/kg) it was 2.43 µM·h and 1.26 µM·h and 0.49 µM·h and 1.14 µM·h. Also, the highest concentration (Cmax) – broadly, the maximum level reached in the sampled fluid or tissue – in data set [3] (setting [9]) was 10.6 µM and 10.4 µM and 5.7 µM and 6.9 µM and 8.3 µM; in data set [4] (setting [10]) it was 0.62 µM; in [4] (read-out: Cmax, median (range), CSF, median (range) of NHP) it was 0.09 µM. Also, the Cl in [3] (plasma UF, individual animal, dose/AUC0–inf, 6 mg/kg IV over 1 h) is 5.67 mL/min/kg and 5.17 mL/min/kg and 6.17 mL/min/kg and 6 mL/min/kg. Besides, the T½ in [3] (plasma UF, individual animal, terminal half-life, 6 mg/kg IV over 1 h, 6 mg/kg) is 13.4 h and 19.5 h and 18.8 h and 17.4 h and 25 h. The “Cl, median (range)” value in data set [3] (plasma UF, median (range) of 5 NHP) is on record as 0.36 (0.31–0.37) l/h/kg. Also, the “AUC0–48h, median (range)” value is recorded as 29.2 (22.6–33.2) μM h in data set [3] (plasma UF, median (range) of 5 NHP, 6 mg/kg IV over 1 h) and 1.2 (0.49–2.43) μM h in data set [4] (CSF, median (range) of NHP). The “Tmax, median (range)” value in data set [3] (plasma UF, median (range) of 5 NHP, 6 mg/kg IV over 1 h, after start of infusion) is on record as 1.0 (0.5–1.1) h. Besides, in [3] (plasma UF, median (range) of 5 NHP, extrapolated to infinity), the “AUC0–inf, median (range)” value was 32.1 (24.7–38.2) μM h. The “T½, median (range)” value in [3] (plasma UF, median (range) of 5 NHP, terminal half-life) is recorded as 18.8 (13.4–25) h. For the same molecule, in [4] (CSF penetration, individual animal, 6 mg/kg IV over 1 h, 6 mg/kg), the “Ratio AUC0–48h CSF: AUC0–48h plasma UF” value was 7.4% and 4.6% and 2.2% and 3.9%. Moreover, the “AUC0–48 for CSF, median (range)” value in [4] (CSF, median, unit as printed in the results text) came to 1.2 µM. The “CSF penetration (Ratio AUC0–48h CSF: AUC0–48h plasma UF), median (range)” value in [4] (median (range) of NHP) is on record as 4.3 (2.2–7.4) %. Also, the accumulation factor in [5] (daily dosing in clinical trials) is given as at most 4.1. Also, the half-life – broadly, the time in which the quantity being followed falls by half – in [5] (human phase I trials after oral dosing, mean) is reported as 7 h.

For the molecule `N.N.O=C([O-])C1(C(=O)[O-])CCC1.[Pt+2]` [carboplatin], the incidence of anaphylaxis in [6] is given as at most 22%. In addition, the CSF penetration in [7] (non-human primate model) is recorded as 2.6%. Also, the CNS penetration in data set [8] is listed as under 5%.

Regarding `N.N.[Cl][Pt][Cl]` [cisplatin], in data set [7] (in vivo), the CSF penetration was 3.7%.
